Measurements as given in ChEMBL document CHEMBL3232844, “Synthesis and structure activity relationships of schweinfurthin indoles” (2014).

Columns and labels:
Format in all cases: functional
RPMI-8226 = assay: Cytotoxicity against human RPMI8226 cells; settings: for CC50: read-out: pLC50 (the source's name) (converted); for TGI: read-out: pTGI (converted)
In short: (§1)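 Tested in a 60-cell-line human tumor panel screen; the read-out is growth inhibition, reported as GI50 for each cell line.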

HOP-62 = assay: Cytotoxicity against human HOP62 cells; settings: for CC50: read-out: pLC50 (the source's name) (converted); for TGI: read-out: pTGI (converted); in short: as §1
TK-10 = assay: Cytotoxicity against human TK10 cells; settings: for TGI: read-out: pTGI (converted)
In short: (§2)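 Cell line run as part of the 60-cell-line screening panel; growth inhibition was reported as a GI50 for each line.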

HOP-92 = assay: Cytotoxicity against human HOP92 cells; settings: for CC50: read-out: pLC50 (the source's name) (converted); for TGI: read-out: pTGI (converted); in short: as §1
SF-268 = assay: Cytotoxicity against human SF268 cells; settings: for CC50: read-out: pLC50 (the source's name) (converted); for TGI: read-out: pTGI (converted); in short: as §1
[1] = Cytotoxicity against human OVCAR5 cells; settings: for GI50: OVCAR-5; for CC50: OVCAR-5, read-out: pLC50 (the source's name) (converted); for TGI: OVCAR-5, read-out: pTGI (converted); in short: as §1
SW-620 = assay: Cytotoxicity against human SW620 cells; settings: for CC50: read-out: pLC50 (the source's name) (converted); for TGI: read-out: pTGI (converted); in short: as §2
SK-MEL-28 = assay: Cytotoxicity against human SK-MEL-28 cells; settings: for CC50: read-out: pLC50 (the source's name) (converted); for TGI: read-out: pTGI (converted); in short: as §1
DU-145 = assay: Cytotoxicity against human DU145 cells; settings: for TGI: read-out: pTGI (converted); in short: as §1
SNB-19 = assay: Cytotoxicity against human SNB19 cells; settings: for CC50: read-out: pLC50 (the source's name) (converted); for TGI: read-out: pTGI (converted); in short: as §1
HCC 2998 = assay: Cytotoxicity against human HCC2998 cells; settings: for CC50: read-out: pLC50 (the source's name) (converted); for TGI: read-out: pTGI (converted); in short: as §1
Malme-3M = assay: Cytotoxicity against human MALME-3M cells; settings: for CC50: read-out: pLC50 (the source's name) (converted); for TGI: read-out: pTGI (converted); in short: as §1
SR = assay: Cytotoxicity against human SR cells; settings: for CC50: read-out: pLC50 (the source's name) (converted); for TGI: read-out: pTGI (converted); in short: as §2
[2] = Cytotoxicity against human Hs578T cells; settings: Hs-578T; for TGI: read-out: pTGI (converted); in short: as §1
[3] = Cytotoxicity against human OVCAR8 cells; settings: for GI50: OVCAR-8; for CC50: OVCAR-8, read-out: pLC50 (the source's name) (converted); for TGI: OVCAR-8, read-out: pTGI (converted); in short: as §1
NCI-H522 = assay: Cytotoxicity against human NCI-H522 cells; settings: for CC50: read-out: pLC50 (the source's name) (converted); for TGI: read-out: pTGI (converted); in short: as §1
KM12 = assay: Cytotoxicity against human KM12 cells; settings: for CC50: read-out: pLC50 (the source's name) (converted); for TGI: read-out: pTGI (converted); in short: as §1

## CC1(C)[C@H](O)CC[C@@]2(C)Oc3c(O)cc(/C=C/c4cc(O)c5cc[nH]c5c4)cc3C[C@H]12
RPMI-8226
  GI50: 15.8 nM
  CC50: 11.5 µM
  TGI: 66.1 nM
HOP-62
  GI50: 631 nM
  CC50: > 100 µM
  TGI: 7.08 µM
TK-10
  GI50: 3.55 µM
  LC50: > 100 µM
  TGI: 34.7 µM
HOP-92
  GI50: 501 nM
  CC50: > 100 µM
  TGI: 5.5 µM
SF-268
  GI50: 589 nM
  CC50: 79.4 µM
  TGI: 26.3 µM
[1]
  GI50: 17.8 µM
  CC50: 97.7 µM
  TGI: 53.7 µM
SW-620
  GI50: 214 nM
  CC50: 6.46 µM
  TGI: 1350 nM
SK-MEL-28
  GI50: 6170 nM
  CC50: > 100 µM
  TGI: > 100000 nM
DU-145
  GI50: 0.912 µM
  LC50 (50% lethal concentration): 33.1 µM
  TGI: 6.46 µM
SNB-19
  GI50: 1120 nM
  CC50: > 100 µM
  TGI: 26.9 µM
HCC 2998
  GI50: 3.16 µM
  CC50: 39.8 µM
  TGI: 14.1 µM
Malme-3M
  GI50: 3020 nM
  CC50: 60.3 µM
  TGI: 17 µM
SR
  GI50: 123 nM
  CC50: > 100 µM
  TGI: 21.4 µM
[2]
  GI50: 10 nM
  LC50: > 100 µM
  TGI: 427 nM
[3]
  GI50: 4.79 µM
  CC50: > 100 µM
  TGI: 42.7 µM
NCI-H522
  GI50: 1070 nM
  CC50: 38 µM
  TGI: 6.92 µM
KM12
  GI50: 447 nM
  CC50: 7.76 µM
  TGI: 1950 nM

## COc1cc(/C=C/c2cc(OC)c3cc[nH]c3c2)cc2c1O[C@]1(C)CC[C@@H](O)C(C)(C)[C@H]1C2
RPMI-8226
  GI50: 28.2 nM
  CC50: > 100 µM
  TGI: 85.1 nM
HOP-62
  GI50: 501 nM
  CC50: 9.55 µM
  TGI: 2.4 µM
TK-10
  GI50: 1.55 µM
  LC50: > 100 µM
  TGI: 11 µM
SF-268
  GI50: 282 nM
  CC50: 10 µM
  TGI: 10.2 µM
[1]
  GI50: 1 µM
  CC50: > 100 µM
  TGI: 6.03 µM
SW-620
  GI50: 309 nM
  CC50: 5.5 µM
  TGI: 1350 nM
SK-MEL-28
  GI50: 209 nM
  TGI: 776 nM
DU-145
  GI50: 1.07 µM
  LC50 (50% lethal concentration): > 100 µM
  TGI: 4.37 µM
SNB-19
  GI50: 676 nM
  CC50: > 100 µM
  TGI: 7.08 µM
HCC 2998
  GI50: 2.24 µM
  CC50: 49 µM
  TGI: 11.2 µM
Malme-3M
  GI50: 575 nM
  CC50: > 100 µM
  TGI: 4.9 µM
SR
  GI50: 302 nM
  CC50: > 100 µM
  TGI: 5.62 µM
[2]
  GI50: 51.3 nM
  LC50: > 100 µM
  TGI: 776 nM
[3]
  GI50: 3.63 µM
  CC50: > 100 µM
  TGI: 25.1 µM
NCI-H522
  GI50: 708 nM
  CC50: > 100 µM
  TGI: 2.88 µM
KM12
  GI50: 191 nM
  CC50: 3.63 µM
  TGI: 468 nM

## COc1cc(/C=C/c2cc(O)c3c(c2)C[C@@H]2C(C)(C)[C@H](O)CC[C@@]2(C)O3)cc2c1ccn2C
HOP-62
  GI50: 75.9 nM
  CC50: 26.9 µM
  TGI: 4.68 µM
TK-10
  GI50: 9.77 µM
  LC50: 63.1 µM
  TGI: 25.1 µM
HOP-92
  GI50: 955 nM
  CC50: 89.1 µM
  TGI: 12.6 µM
SF-268
  GI50: 12.9 nM
  CC50: 69.2 µM
  TGI: 24 µM
[1]
  GI50: 11.2 µM
  CC50: 53.7 µM
  TGI: 21.9 µM
SW-620
  CC50: 18.6 µM
SK-MEL-28
  GI50: 145 nM
  CC50: 45.7 µM
  TGI: 17400 nM
DU-145
  GI50: 5.62 µM
  LC50 (50% lethal concentration): 42.7 µM
  TGI: 19.1 µM
SNB-19
  GI50: 14.1 nM
  CC50: 41.7 µM
  TGI: 13.8 µM
HCC 2998
  GI50: 0.214 µM
  CC50: 45.7 µM
  TGI: 18.6 µM
SR
  GI50: 75.9 nM
  CC50: 89.1 µM
  TGI: 39.8 µM
[2]
  GI50: 22.9 nM
  LC50: 89.1 µM
  TGI: 3550 nM
[3]
  GI50: 4.27 µM
  CC50: 89.1 µM
  TGI: 39.8 µM
NCI-H522
  GI50: 5890 nM
KM12
  GI50: 295 nM
  CC50: 44.7 µM
  TGI: 18600 nM

## COc1cc(/C=C/c2cc(O)c3c(C/C=C(\C)CCC=C(C)C)c[nH]c3c2)cc2c1O[C@]1(C)CC[C@@H](O)C(C)(C)[C@H]1C2
RPMI-8226
  GI50: 158 nM
  CC50: > 100 µM
  TGI: 1660 nM
HOP-62
  GI50: 794 nM
  CC50: 8.71 µM
  TGI: 2.75 µM
TK-10
  GI50: 16.6 µM
  LC50: > 100 µM
  TGI: > 100 µM
HOP-92
  GI50: 724 nM
  CC50: > 100 µM
  TGI: 8.71 µM
SF-268
  GI50: 2750 nM
  CC50: > 100 µM
  TGI: > 100 µM
[1]
  GI50: 15.1 µM
  CC50: > 100 µM
  TGI: > 100 µM
DU-145
  GI50: 5.37 µM
  LC50 (50% lethal concentration): > 100 µM
  TGI: > 100 µM
SNB-19
  GI50: 2450 nM
  CC50: > 100 µM
  TGI: > 100 µM
HCC 2998
  GI50: 4.9 µM
  CC50: > 100 µM
  TGI: 36.3 µM
Malme-3M
  GI50: 2950 nM
  CC50: > 100 µM
  TGI: 61.7 µM
SR
  GI50: 550 nM
  CC50: > 100 µM
  TGI: 29.5 µM
[3]
  GI50: 72.4 µM
  CC50: > 100 µM
  TGI: > 100 µM
NCI-H522
  GI50: 2630 nM
  CC50: > 100 µM
  TGI: 16.6 µM
KM12
  GI50: 525 nM
  CC50: 5.37 µM
  TGI: 1780 nM

## COc1cc(/C=C/c2cc(O)c3c(CC=C(C)C)c[nH]c3c2)cc2c1O[C@]1(C)CC[C@@H](O)C(C)(C)[C@H]1C2
HOP-62
  GI50: 234 nM
  CC50: 50.1 µM
TK-10
  GI50: 7.76 µM
  LC50: 50.1 µM
  TGI: 50.1 µM
HOP-92
  GI50: 589 nM
  CC50: 50.1 µM
  TGI: 50.1 µM
SF-268
  GI50: 1020 nM
  CC50: 50.1 µM
  TGI: 50.1 µM
[1]
  GI50: 15.1 µM
  CC50: 50.1 µM
  TGI: 50.1 µM
SW-620
  GI50: 447 nM
  CC50: 10.7 µM
  TGI: 1740 nM
SK-MEL-28
  GI50: 550 nM
  CC50: 50.1 µM
  TGI: 1910 nM
DU-145
  GI50: 3.55 µM
  LC50 (50% lethal concentration): 50.1 µM
  TGI: 50.1 µM
SNB-19
  GI50: 708 nM
  CC50: 50.1 µM
  TGI: 50.1 µM
HCC 2998
  GI50: 3.02 µM
  CC50: 50.1 µM
  TGI: 50.1 µM
SR
  GI50: 295 nM
  CC50: 50.1 µM
  TGI: 50.1 µM
[2]
  GI50: 70.8 nM
  LC50: 50.1 µM
  TGI: 1000 nM
[3]
  GI50: 12.9 µM
  CC50: 50.1 µM
  TGI: 50.1 µM
KM12
  GI50: 275 nM
  TGI: 1120 nM
